The source of these data is publication PMC9441147 (Drug Design, Development and Therapy, 2022).

A short description of data set [1]: Lung and plasma PK after single intratracheal dose in treatment-naïve rats. In kind it is in vivo. As to conditions: rat. The method in brief: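 Treatment-naïve rats were given a single IT dose, at a lung-deposited dose of 52 or 30 µg/kg depending on compound. Plasma and lungs were sampled at 0.03, 0.5, 2, 6, 8 and 24 h, three animals per time point. Post-caval lobes were bead-homogenized in Ringer's solution. Samples were protein-precipitated with acetonitrile containing 0.2% formic acid and internal standard, then analysed by LC-MS/MS.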

Data set [2] addresses T1, JAK3 (Homo sapiens, UniProt P52333).
T1 sequence (P52333 1-1124): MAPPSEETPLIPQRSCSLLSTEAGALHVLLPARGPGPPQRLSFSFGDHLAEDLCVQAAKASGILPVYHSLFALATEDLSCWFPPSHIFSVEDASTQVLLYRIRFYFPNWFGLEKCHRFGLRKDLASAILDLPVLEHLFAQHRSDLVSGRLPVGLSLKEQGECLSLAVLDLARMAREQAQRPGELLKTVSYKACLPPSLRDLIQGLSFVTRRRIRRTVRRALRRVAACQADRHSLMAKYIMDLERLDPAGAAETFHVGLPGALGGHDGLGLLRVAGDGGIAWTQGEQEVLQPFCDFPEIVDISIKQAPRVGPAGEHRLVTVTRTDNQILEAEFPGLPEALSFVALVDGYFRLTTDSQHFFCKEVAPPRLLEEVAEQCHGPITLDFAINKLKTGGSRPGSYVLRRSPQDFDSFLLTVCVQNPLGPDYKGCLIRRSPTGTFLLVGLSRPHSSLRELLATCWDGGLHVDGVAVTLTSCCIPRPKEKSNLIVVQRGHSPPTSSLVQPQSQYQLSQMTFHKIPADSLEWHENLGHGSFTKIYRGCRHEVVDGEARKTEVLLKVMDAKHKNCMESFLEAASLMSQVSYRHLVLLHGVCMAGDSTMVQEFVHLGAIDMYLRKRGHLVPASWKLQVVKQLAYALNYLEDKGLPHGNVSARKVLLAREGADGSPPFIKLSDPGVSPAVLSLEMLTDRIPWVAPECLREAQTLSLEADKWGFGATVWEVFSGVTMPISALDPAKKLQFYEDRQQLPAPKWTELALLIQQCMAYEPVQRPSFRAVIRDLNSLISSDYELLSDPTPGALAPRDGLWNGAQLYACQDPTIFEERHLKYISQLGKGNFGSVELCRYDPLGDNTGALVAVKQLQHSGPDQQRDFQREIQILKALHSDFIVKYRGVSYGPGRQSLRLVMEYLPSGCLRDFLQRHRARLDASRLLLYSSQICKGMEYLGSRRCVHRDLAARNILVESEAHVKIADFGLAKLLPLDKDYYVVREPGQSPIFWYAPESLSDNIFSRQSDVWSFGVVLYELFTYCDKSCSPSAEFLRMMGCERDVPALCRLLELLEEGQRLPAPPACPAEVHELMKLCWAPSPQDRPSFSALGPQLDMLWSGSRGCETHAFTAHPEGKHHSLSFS
The experiment in a line: JAK3 enzymatic assay, 1 mM ATP. In kind it is biochemical.

In data set [3] the test system is IFNα-induced STAT1 phosphorylation in human T cells or monocytes. The experiment in a line: IFNα-induced STAT1 phosphorylation, flow cytometry. In kind it is cell-based. Conditions: read-out: IC50, IFNα, STAT1. The method, boiled down:
(§1)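 PBMCs were isolated by density gradient from healthy human donor blood, sometimes enriched for lymphocytes or monocytes, and rested. Cells were preincubated with serially diluted test compound (DMSO vehicle), then stimulated with the relevant cytokine. They were fixed (formaldehyde), permeabilized and stained for phospho-STAT, with isotype-control gates and surface-marker cell gating. Flow cytometry gave % phospho-STAT+ cells. Inhibition was calculated versus vehicle-treated stimulated cells to derive IC50.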

Data set [4] in a line: Caco-2 permeability, pH 6.5. In kind it is in vitro ADME. Conditions: human, Caco-2, pH 6.5.
Data set [5] relates to phosphorylated STAT3-positive cell nuclei. Briefly: pSTAT3 immunohistochemistry of lung sections, OVA-challenged rats. In kind it is in vivo, rat. As to conditions: OVA/AZD4604 1 mg/kg versus OVA/vehicle.
For data set [6], the system named is OVA-challenged rats. Briefly: Airway and lung inflammation in OVA-induced rat model of asthma. In kind it is in vivo. As to conditions: IT. The method, boiled down:
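Rats sensitized IP with OVA (100 µg/rat) in aluminium/magnesium hydroxide on days 0, 14, 21 and challenged day 28 with 1% aerosolized OVA for 30 min. Test compound was given IT under isoflurane at 1 mL/kg, 1 h before challenge (100–3000 µg/kg). BAL (2 × 3 mL RPMI) was taken 24 h post-challenge. Leukocytes were counted automatically, with differentials from Wright-stained cytospins; n=7–10/group.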

The subject of data set [7] is IL-12-induced STAT4 phosphorylation in human CD3+ T cells and CD56+ NK cells. Briefly: IL-12-induced STAT4 phosphorylation, flow cytometry. In kind it is cell-based. As to conditions: T-cell, read-out: IC50, IL-12, STAT4. The method in brief:
as §1

The subject of data set [8] is STAT3 phosphorylation. Briefly: pSTAT3 in whole lung homogenate, OVA-challenged rats. In kind it is in vivo, rat. As to conditions: IT dosing, 2 hours after OVA challenge, vs OVA/vehicle. The method, boiled down:
(§2)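 In the OVA-sensitized, OVA-challenged rat model, test compound was given IT 1 h before challenge. Post-caval lung lobes taken 2 h after challenge were powderized in liquid nitrogen and lysed in buffer with protease/phosphatase inhibitors. Protein was measured by Bradford assay. Lysate (10 µg protein) was run on MSD phospho-STAT3/STAT5a/STAT5b/Akt(T308) plates, and blank-subtracted electrochemiluminescence was read.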

The subject of data set [9] is IL-2-induced STAT5 phosphorylation in human T cells. Briefly: IL-2-induced STAT5 phosphorylation in human T cells, flow cytometry. In kind it is cell-based. Conditions: T-cell, read-out: IC50, IL-2, STAT5 (human). The method in brief: as §1
Data set [10] can be described thus: In vivo plasma PK after IV dosing in rats. As to conditions: rat. The method in brief: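 Rats received a single IV bolus of test compound, at 1.0 or 0.5 mg/kg depending on compound; n=2. Plasma was then sampled to derive clearance, steady-state volume of distribution and terminal half-life.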
The nature of data set [11]: In vitro rat plasma protein binding. In kind it is in vitro ADME.
For data set [12], the system named is IL-13-induced STAT6 phosphorylation in human CD14+ monocytes. The experiment in a line: IL-13-induced STAT6 phosphorylation in monocytes. In kind it is cell-based. As to conditions: Monocyte, read-out: IC50, IL-13, STAT6. The method, boiled down:
as §1

In data set [13] the test system is STAT5a phosphorylation. Briefly: pSTAT5a in whole lung homogenate, OVA-challenged rats. In kind it is in vivo, rat. Conditions: IT dosing, 2 hours after OVA challenge, vs OVA/vehicle. The method in brief: as §2
The test system of data set [14] is STAT5b phosphorylation. Briefly: pSTAT5b in whole lung homogenate, OVA-challenged rats. In kind it is in vivo, rat. Conditions: IT dosing, 2 hours after OVA challenge, vs OVA/vehicle. The method in brief: as §2
A short description of data set [15]: Kinetic solubility, pH 6.8. In kind it is physicochemical. Conditions: pH 6.8, aqueous buffer, kinetic from dmso stock.
Data set [16] in a line: Thermodynamic solubility, pH 7.4. In kind it is physicochemical.
Data set [17] concerns pAkt. Briefly: pAkt analysis in lung tissue, OVA rat model. In kind it is in vivo. Conditions: lung tissue 2 hours after OVA challenge. The method, boiled down: as §2
Data set [18] has as its system NF-κB. The experiment in a line: NF-κB p65 analysis in lung tissue, OVA rat model. As to conditions: lung tissue 2 hours after OVA challenge. In kind it is in vivo. The method, boiled down: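 In the OVA-sensitized, OVA-challenged rat model, test compound was given IT 1 h before challenge. Lungs were powderized 2 h after challenge and nuclear extracts prepared with a nuclear extraction kit. Nuclear extract (10 µg) was assayed for NF-κB p65 activation by TransAm ELISA-type assay.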

In data set [19] the test system is IL-4-induced STAT6 phosphorylation in human CD4+ T cells. The experiment in a line: IL-4-induced STAT6 phosphorylation, flow cytometry. In kind it is cell-based. Conditions: read-out: IC50, IL-4, STAT6. The method, boiled down:
as §1

Data set [20] has as its system TSLP-induced production of CCL17 in human CD14+ monocytes. The experiment in a line: TSLP-induced CCL17 release in monocytes. In kind it is cell-based. As to conditions: Monocyte, read-out: IC50, TSLP, CCL17. The method in brief:
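Human monocytes were taken from PBMCs isolated by density gradient from healthy donor blood. They were preincubated with serially diluted test compound (DMSO vehicle), then stimulated with recombinant TSLP. Supernatants were collected by brief centrifugation, and released CCL17 was quantified by ELISA or MSD U-plex immunoassay. Reduction versus vehicle-treated stimulated cells gave IC50.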

The nature of data set [21]: Basic pKa, measured. In kind it is physicochemical.
Data set [22] concerns the target JAK1 (Homo sapiens, UniProt P23458). As to conditions: biochemical assays; cited from earlier work.

In brackets after ≈: the same amount, converted by molar mass.

Chain of JAK1 (P23458 whole entry): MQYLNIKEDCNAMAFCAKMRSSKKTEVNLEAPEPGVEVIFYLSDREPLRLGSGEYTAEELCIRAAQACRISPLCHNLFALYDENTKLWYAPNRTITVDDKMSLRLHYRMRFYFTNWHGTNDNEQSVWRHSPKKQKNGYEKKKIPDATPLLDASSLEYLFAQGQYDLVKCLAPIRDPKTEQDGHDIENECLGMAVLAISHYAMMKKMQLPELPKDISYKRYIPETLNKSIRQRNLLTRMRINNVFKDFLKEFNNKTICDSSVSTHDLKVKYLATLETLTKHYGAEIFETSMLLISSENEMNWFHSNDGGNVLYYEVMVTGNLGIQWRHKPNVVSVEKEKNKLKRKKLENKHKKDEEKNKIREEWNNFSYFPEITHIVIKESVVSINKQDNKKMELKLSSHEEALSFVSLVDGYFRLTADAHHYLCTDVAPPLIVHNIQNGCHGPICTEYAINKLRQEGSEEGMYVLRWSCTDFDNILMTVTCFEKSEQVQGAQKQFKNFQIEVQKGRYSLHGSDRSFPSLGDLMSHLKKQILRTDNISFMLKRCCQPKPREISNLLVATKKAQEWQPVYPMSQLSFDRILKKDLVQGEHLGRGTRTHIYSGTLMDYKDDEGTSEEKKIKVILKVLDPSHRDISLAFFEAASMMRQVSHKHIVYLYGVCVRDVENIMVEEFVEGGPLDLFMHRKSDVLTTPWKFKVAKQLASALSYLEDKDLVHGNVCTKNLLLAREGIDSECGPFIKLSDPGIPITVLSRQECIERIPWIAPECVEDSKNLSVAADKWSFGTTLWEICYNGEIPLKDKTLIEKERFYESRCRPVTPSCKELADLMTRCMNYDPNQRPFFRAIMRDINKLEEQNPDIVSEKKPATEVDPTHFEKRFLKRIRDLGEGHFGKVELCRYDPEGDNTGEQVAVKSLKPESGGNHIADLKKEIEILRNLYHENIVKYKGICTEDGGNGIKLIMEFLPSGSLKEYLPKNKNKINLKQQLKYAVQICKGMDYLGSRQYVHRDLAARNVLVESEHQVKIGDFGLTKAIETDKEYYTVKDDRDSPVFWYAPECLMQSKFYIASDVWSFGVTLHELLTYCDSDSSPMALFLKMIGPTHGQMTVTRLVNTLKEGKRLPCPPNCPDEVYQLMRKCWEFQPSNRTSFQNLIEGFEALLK

Regarding `COC[C@H](C(=O)Nc1cccc2c(-c3nc(Nc4cccc(S(C)(=O)=O)c4F)ncc3F)c[nH]c12)N1CCN(C)CC1` [AZD4604], the “proportion of the dose remaining in whole lung tissue 24 hours after administration” value in data set [1] (IT, assuming 100% lung deposition) worked out at 0.3%. For the same compound, the half-life in data set [1] (lung, inhaled or intranasal) is around 5 h; in data set [1] (lung, other: intratracheal), 5 h; in data set [1] (plasma, inhaled or intranasal) it was around 5 h; in [10], 4.2 h. The IC50 in data set [2] is above 10000 nM; in data set [3], 1.2 nM; in data set [7], 98 nM; in [9] it was 21 nM; in data set [12] it was 23.1 nM; in [19], 16.9 nM. The IC50 in data set [20] was 57 nM. Moreover, the apparent permeability (Papp) in data set [4] came out at 6.7 ×10⁻⁶ cm/s. For the same compound, the “proportion of phosphorylated STAT3-positive cell nuclei in endothelium and bronchial epithelium” value in [5] (P < 0.01) is given as “significantly reduced”. Further, the “proportion of phosphorylated STAT3-positive cell nuclei in the alveolar epithelium” value in data set [5] (P < 0.05) is reported as “significantly reduced”. Besides, the “eosinophil numbers in BALF” value in data set [6] (24 hours after OVA challenge, vs OVA/vehicle) is reported as “numerically reduced”. Also, in [6] (24 hours after OVA challenge, vs vehicle, to levels seen in saline-challenged animals), the “eosinophil numbers in lung tissue” value was “reduced”. Moreover, the “cytokines eotaxin and IL-1β in BALF” value in data set [6] (vs OVA/vehicle) is listed as “numerically lowered”. Further, the “levels of lymphocytes, neutrophils, and macrophages in BALF” value in data set [6] (vs OVA/vehicle) was “numerically lowered”. In addition, the “STAT3 phosphorylation in whole lung homogenates” value in [8] is recorded as “dose-dependently inhibited”. In [10], this compound came in with a Vd of 9.9 L/kg. In [10], this compound gave a clearance of 33 mL/min/kg. In data set [11], the “In vitro rat plasma protein binding, % free” value is 10.4 % free. In addition, the “STAT5a phosphorylation in whole lung homogenates” value in [13] is “dose-dependently inhibited”. In data set [14], the “STAT5b phosphorylation in whole lung homogenates” value is reported as “dose-dependently inhibited”. Moreover, the solubility (kinetic) in [15] worked out at 18 µM (≈ 10.8 µg/mL). In data set [16], this compound registered a thermodynamic solubility of 6.6 µM (≈ 3.96 µg/mL). In addition, the “effect on pAkt” value in [17] was “no significant effect”. Further, the “effect on NF-κB” value in data set [18] is recorded as “no significant effect”. Further, the pKa in data set [21] was determined as 7.9.
Turning to `CN(CCC#N)C1CCN(C(=O)Cn2cc(NC(=O)c3cnn4cccnc34)c(-c3cc(Cl)ccc3OC(F)F)n2)CC1` [GDC-0214], in data set [22], the “increased selectivity for JAK1 over JAK2” value was “twofold”.
Take `CN(CCC#N)C1CCN(C(=O)Cn2cc(NC(=O)c3cnn4cccnc34)c(-c3cc(Cl)ccc3OC(F)F)n2)CC1` [iJak-381]: in data set [22], the “increased selectivity for JAK1 over JAK2” value is recorded as “sixfold”.
